Assays:
Mus musculus [1] = assay: Effect on humoral immune response in mice against sheep red blood cells by the plaque-forming cell (PFC/10e6 spleen cells) method in experiment 3 at dose 12 mg/kg; assay type: functional
How it was run: (§1)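 Male ICR mice, 8-10 weeks old, groups of four, were immunized iv with 1 × 10^8 SRBC in PBS. After 24 h they received a single sc inguinal dose in saline, or as a suspension in saline with 1% Me2SO. Splenic hemolytic plaque-forming cells were counted 4 days later by Cunningham's method. Values are the mean of four ± SE, with a paired t test against the control.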

Mus musculus [2] = assay: Tested for increase in foot-pad thickness (mm) by its effect on cellular immune response in mice against sheep red blood cells by DHR method in experiment 12 at dose 12 mg/kg; assay type: functional
How it was run: (§2)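 Delayed-type hypersensitivity was run in male CDF1 (Balb/c × DBA/2Cr) mice, 8-10 weeks old, groups of four. Mice were sensitized with 1 × 10^8 SRBC in PBS into one hind footpad, with sc inguinal dosing in saline or in 1% Me2SO-saline. Four days later the opposite footpad was challenged with 1 × 10^8 SRBC. The read-out was the gauge-measured increase in thickness from just before to 24 h after challenge, as mean ± SE (n = 4).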

Mus musculus [3] = assay: Effect on humoral immune response in mice against sheep red blood cells by the plaque-forming cell (PFC/10e6 spleen cells) method in experiment 3 at dose 3 mg/kg; assay type: functional; how it was run: as §1
Mus musculus [4] = assay: Tested for increase in foot-pad thickness (mm) by its effect on cellular immune response in mice against sheep red blood cells by the DHR method in experiment 12 at dose 3 mg/kg; assay type: functional; how it was run: as §2
Mus musculus [5] = assay: Effect on humoral immune response in mice against sheep red blood cells by the plaque-forming cell (PFC/10e6 spleen cells) method in experiment 5 at dose 12 mg/kg; assay type: functional
How it was run: (§3)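 Male CDF1 (Balb/c × DBA/2Cr) mice, 8-10 weeks old, groups of four, were immunized iv with 1 × 10^8 SRBC in PBS. After 24 h they received a single sc inguinal dose in saline, or as a suspension in saline with 1% Me2SO. Spleens were taken 4 days later and hemolytic plaque-forming cells counted by Cunningham's method. Values are the mean of four mice ± SE, with a paired Student's t test against the control.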

Mus musculus [6] = assay: Effect on humoral immune response in mice against sheep red blood cells by the plaque-forming cell (PFC/10e6 spleen cells) method in experiment 5 at dose 3 mg/kg; assay type: functional; how it was run: as §3
Mus musculus [7] = assay: Tested for increase in foot-pad thickness (mm) by its effect on cellular immune response in mice against sheep red blood cells by the DHR method in experiment 14 at dose 3 mg/kg; assay type: functional; how it was run: as §2
Mus musculus [8] = assay: Tested for increase in foot-pad thickness (mm) by its effect on cellular immune response in mice against sheep red blood cells by DHR method in experiment 14 at dose 12 mg/kg; assay type: functional; how it was run: as §2
Mus musculus [9] = assay: Tested for the immunological activity by its effect on humoral immune response in mice against sheep red blood cells (SRBC) by the plaque-forming cell (PFC/10e 6 spleen cells) method in experiment 7 at dose 12 mg/kg; assay type: functional; how it was run: as §3
Mus musculus [10] = assay: Tested for increase in foot-pad thickness (mm) by its effect on cellular immune response in mice against sheep red blood cells by DHR method in experiment 11 at dose 12 mg/kg; assay type: functional
How it was run: (§4)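 Male ICR mice, 8-10 weeks old, groups of four, were sensitized with 1 × 10^8 SRBC in PBS into one hind footpad and dosed sc in the inguinal region, in saline or in saline with 1% Me2SO. Four days later the other footpad was challenged with 1 × 10^8 SRBC. Foot thickness was gauged just before and 24 h after challenge, and the increase was reported as mean of four ± SE.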

Mus musculus [11] = assay: Tested for the immunological activity by its effect on humoral immune response in mice against sheep red blood cells (SRBC) by the plaque-forming cell (PFC/10e 6 spleen cells) method in experiment 7 at dose 3 mg/kg; assay type: functional; how it was run: as §3
Mus musculus [12] = assay: (§5) Acute lethal dose was determined in mice upon subcutaneous administration; assay type: ADME, organism-based; conditions: in vivo, sc
How it was run: (§6)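 Male mice, 8–10 weeks old, CDF1 (Balb/c × DBA/2Cr). Groups of six dosed once, either iv or sc. Three to five dose levels were chosen from 400, 300, 150, 80, 40, 20 and 10 mg/kg. LD50 was calculated by the Litchfield–Wilcoxon method. Vehicle was saline or saline with 1% Me2SO, depending on compound.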

Mus musculus [13] = assay: (§7) Acute lethal dose was determined in mice upon intravenous administration; assay type: ADME, organism-based; conditions: in vivo; how it was run: as §6
Mus musculus [14] = assay: Tested increase in foot-pad thickness (mm) by its effect on cellular immune response in mice against sheep red blood cells by the DHR method in experiment 16 at dose 3 mg/kg; assay type: functional
How it was run: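 Male ICR mice, 8–10 weeks old, groups of four. Sensitized with SRBC (1 × 10^8) in PBS injected into one hind footpad; compound given sc in the inguinal region in saline or in saline with 1% Me2SO. Four days later the other hind footpad was challenged with SRBC (1 × 10^8). Dial gauge read just before and 24 h after challenge. Value is the mean increase ± SE.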

Mus musculus [15] = assay: Effect on humoral immune response in mice against sheep red blood cells by the plaque-forming cell (PFC/10e 6 spleen cells) method in experiment 2 at dose 3 mg/kg; assay type: functional; how it was run: as §1
Mus musculus [16] = assay: Effect on humoral immune response in mice against sheep red blood cells by the plaque-forming cell (PFC/10e 6 spleen cells) method in experiment 2 at dose 12 mg/kg; assay type: functional; how it was run: as §1
Mus musculus [17] = assay: Tested for increase in foot-pad thickness (mm) by its effect on cellular immune response in mice against sheep red blood cells by DHR method in experiment 16 at dose 12 mg/kg; assay type: functional
How it was run: (§8)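 Male mice, 8–10 weeks old, ICR strain. Groups of four were sensitized with 1 × 10^8 SRBC in PBS into one hind footpad, with compound given sc in the inguinal region in saline or saline/1% Me2SO. Four days later, 1 × 10^8 SRBC were injected into the other hind footpad. Foot thickness was measured with a dial gauge just before and 24 h after this challenge, and the increase was taken as the difference. Values are the mean of four mice ± SE.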

Mus musculus [18] = assay: Tested for increase in foot-pad thickness (mm) by its effect on cellular immune response in mice against sheep red blood cells by DHR method in experiment 10 at dose 12 mg/kg; assay type: functional; how it was run: as §4
Mus musculus [19] = assay: Tested for increase in foot-pad thickness (mm) by its effect on cellular immune response in mice against sheep red blood cells by the DHR method in experiment 10 at dose 3 mg/kg; assay type: functional; how it was run: as §4
Mus musculus [20] = assay: Effect on humoral immune response in mice against sheep red blood cells by the plaque-forming cell (PFC/10e 6 spleen cells) method in experiment 1 at dose 3 mg/kg; assay type: functional; how it was run: as §3
Mus musculus [21] = assay: Effect on humoral immune response in mice against sheep red blood cells by the plaque-forming cell (PFC/10e 6 spleen cells) method in experiment 1 at dose 12 mg/kg; assay type: functional; how it was run: as §3
Mus musculus [22] = assay: Effect on humoral immune response in mice against sheep red blood cells by the plaque-forming cell (PFC/10e6 spleen cells) method in experiment 7 at dose 12 mg/kg; assay type: functional
How it was run: (§9)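 Male mice, 8–10 weeks old, CDF1 (Balb/c × DBA/2Cr) in experiment 7. Groups of four were immunized iv with 1 × 10^8 SRBC in PBS. After 24 h, compound was given sc in the inguinal region in saline or saline/1% Me2SO. Four days later, splenic hemolytic plaque-forming cells were counted by the Cunningham method and expressed per 10^6 spleen cells. Values are the mean of four mice ± SE.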

Mus musculus [23] = assay: Effect on humoral immune response in mice against sheep red blood cells by the plaque-forming cell (PFC/10e6 spleen cells) method in experiment 7 at dose 3 mg/kg; assay type: functional; how it was run: as §9
Mus musculus [24] = assay: Tested for increase in foot-pad thickness (mm) by its effect on cellular immune response in mice against sheep red blood cells by the DHR method in experiment 16 at dose 3 mg/kg; assay type: functional; how it was run: as §8
Mus musculus [25] = assay: Effect on humoral immune response in mice against sheep red blood cells by the plaque-forming cell (PFC/10e6 spleen cells) method in experiment 4 at dose 3 mg/kg; assay type: functional; how it was run: as §3
Mus musculus [26] = assay: Effect on humoral immune response in mice against sheep red blood cells by the plaque-forming cell (PFC/10e6 spleen cells) method in experiment 8 at dose 3 mg/kg; assay type: functional; how it was run: as §3
Mus musculus [27] = assay: Effect on humoral immune response in mice against sheep red blood cells by the plaque-forming cell (PFC/10e6 spleen cells) method in experiment 6 at dose 12 mg/kg; assay type: functional; how it was run: as §3
Mus musculus [28] = assay: Effect on humoral immune response in mice against sheep red blood cells by the plaque-forming cell (PFC/10e6 spleen cells) method in experiment 4 at dose 12 mg/kg; assay type: functional; how it was run: as §3
[29] = as §5; assay type: ADME, organism-based; conditions: mouse, in vivo, sc; how it was run: as §6
[30] = as §7; assay type: ADME, organism-based; conditions: mouse, in vivo; how it was run: as §6
Mus musculus [31] = assay: Effect on humoral immune response in mice against sheep red blood cells by the plaque-forming cell (PFC/10e6 spleen cells) method in experiment 8 at dose 12 mg/kg; assay type: functional; how it was run: as §3
Mus musculus [32] = assay: Effect on humoral immune response in mice against sheep red blood cells by the plaque-forming cell (PFC/10e6 spleen cells) method in experiment 6 at dose 3 mg/kg; assay type: functional; how it was run: as §3

With Fc1ccc2c(c1)CCC1C2N=C2SCCN21 (trans isomer) the PFC (Mus musculus [1]) was 1620, the Increase in footpad thickness (Mus musculus [2]) was 0.44 mm and the PFC (Mus musculus [3]) was 1970. The Increase in footpad thickness (Mus musculus [4]) was 0.44 mm.

Work on Clc1ccc2c(c1)CCC1C2N=C2SCCN21 (trans isomer) yielded a PFC (Mus musculus [5]) of 790, a PFC (Mus musculus [6]) of 1530 and an Increase in footpad thickness (Mus musculus [7]) of 0.5 mm. It also gave an Increase in footpad thickness (Mus musculus [8]) of 0.46 mm.

With c1ccc2c(c1)CCC1N=C3SCCN3C21 (trans isomer) the PFC (Mus musculus [9]) was 960, the Increase in footpad thickness (Mus musculus [10]) was 0.39 mm and the PFC (Mus musculus [11]) was 1110. It also gave an LD50 (Mus musculus [12]) of 190 mg/kg, an LD50 (Mus musculus [13]) of 26 mg/kg and an Increase in footpad thickness (Mus musculus [14]) of 0.27 mm. The PFC (Mus musculus [15]) was 2440, the PFC (Mus musculus [16]) was 2580 and the Increase in footpad thickness (Mus musculus [17]) was 0.43 mm.

In the case of c1ccc2c(c1)CCC1C2N=C2SCCN21 (trans isomer), the Increase in footpad thickness (Mus musculus [18]) is reported as 0.42 mm, the LD50 (Mus musculus [12]) is reported as 320 mg/kg and the LD50 (Mus musculus [13]) is reported as 67 mg/kg. It also gave an Increase in footpad thickness (Mus musculus [19]) of 0.57 mm, a PFC (Mus musculus [20]) of 1100 and a PFC (Mus musculus [21]) of 1500.

With Brc1ccc2c(c1)C1N=C3SCCN3C1CC2 (trans isomer) the PFC (Mus musculus [22]) was 920, the PFC (Mus musculus [23]) was 740 and the Increase in footpad thickness (Mus musculus [24]) was 0.35 mm. The Increase in footpad thickness (Mus musculus [17]) was 0.31 mm.

Molecule Fc1ccc2c(c1)CCC1N=C3SCCN3C21 (trans isomer) has a PFC (Mus musculus [1]) of 2070, an Increase in footpad thickness (Mus musculus [2]) of 0.42 mm and a PFC (Mus musculus [3]) of 2550. The Increase in footpad thickness (Mus musculus [4]) was 0.42 mm.

Work on Clc1ccc2c(c1)CCC1N=C3SCCN3C21 (trans isomer) yielded a PFC (Mus musculus [5]) of 820, a PFC (Mus musculus [6]) of 1060 and an Increase in footpad thickness (Mus musculus [7]) of 0.39 mm. For the same molecule, the Increase in footpad thickness (Mus musculus [8]) was 0.36 mm.

In the case of c1ccc([C@H]2CN3CCSC3=N2)cc1 [LEVAMISOLE], the PFC (Mus musculus [5]) is reported as 1670, the PFC (Mus musculus [25]) is reported as 1380 and the PFC (Mus musculus [6]) is reported as 1330. The PFC (Mus musculus [22]) was 970, the PFC (Mus musculus [26]) was 570 and the PFC (Mus musculus [27]) was 1330. The PFC (Mus musculus [1]) was 1870, the PFC (Mus musculus [28]) was 1800 and the PFC (Mus musculus [23]) was 1390. The LD50 [29] was 136 mg/kg, the LD50 [30] was 15 mg/kg and the Increase in footpad thickness (Mus musculus [14]) was 0.34 mm. The PFC (Mus musculus [3]) was 2820, the PFC (Mus musculus [31]) was 1200 and the PFC (Mus musculus [32]) was 1850.
